Type in all cases: ADME, organism-based
Holding throughout (conditions): in vivo

Series [1] concerns Homo sapiens. Put plainly: Drug excretion in healthy white human urine at 2 mg, po up to 24 hrs. A digest of the protocol:
(§1)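 Urine was collected before a single 2 mg oral dose and over 0–4, 4–8, 8–12, 12–16 and 16–24 h. Metabolites M1 and M4 were measured by LC-MS/MS. With no reference standards, amounts were expressed in arbitrary units as the peak area ratio to diclofenac internal standard. Ae0-24h is the sum of amounts over the collection periods.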

Series [2] concerns Homo sapiens. Put plainly: Drug excretion in healthy white human with SLCO1B1 521TC/CYP2C8*3/*3 combined genotype treated with 2 mg, po repaglinide. An outline of the steps: as §1
A short description of series [3]: Drug excretion in healthy white human urine with CYP2C8*1/*3 genotype at 2 mg, po up to 24 hrs. An outline of the steps: as §1
Series [4] relates to Homo sapiens. The series can be described thus: Drug excretion in healthy white human with SLCO1B1 521CC/CYP2C8*3/*3 combined genotype treated with 2 mg, po repaglinide. An outline of the steps:
as §1

For series [5], the system named is Homo sapiens. Put plainly: Drug excretion in healthy white human with SLCO1B1 521TT/CYP2C8*1/*1 combined genotype treated with 2 mg, po repaglinide. An outline of the steps:
as §1

Series [6] deals with Homo sapiens. The series can be described thus: Drug excretion in healthy white human with SLCO1B1 521TT/CYP2C8*3/*3 combined genotype treated with 2 mg, po repaglinide. A digest of the protocol: as §1
Series [7] in a line: Drug excretion in healthy white human urine with CYP2C8*1/*1 genotype at 2 mg, po up to 24 hrs. An outline of the steps: as §1
Series [8] has as its system Homo sapiens. The series can be described thus: Drug excretion in healthy white human with SLCO1B1 521TC/CYP2C8*1/*1 combined genotype treated with 2 mg, po repaglinide. An outline of the steps:
as §1

The nature of series [9]: Drug excretion in healthy white human urine with CYP2C8*3/*3 genotype at 2 mg, po up to 24 hrs. An outline of the steps:
as §1

Series [10] concerns Homo sapiens. Put plainly: Drug excretion in healthy white human with SLCO1B1 521TC/CYP2C8*1/*3 combined genotype treated with 2 mg, po repaglinide. An outline of the steps: as §1
Series [11] concerns Homo sapiens. The series can be described thus: Drug excretion in healthy white human with SLCO1B1 521TT/CYP2C8*1/*3 combined genotype treated with 2 mg, po repaglinide. An outline of the steps:
as §1

Series [12] has as its system Homo sapiens. Put plainly: Drug excretion in healthy white human with SLCO1B1 521CC/CYP2C8*1/*3 combined genotype treated with 2 mg, po repaglinide. An outline of the steps:
as §1

As to `CCOc1cc(CC(=O)N[C@@H](CC(C)C)c2ccccc2N)ccc1C(=O)O`, the Ae came to 48.3 a.u in the series with Homo sapiens [1]; 52.8 a.u with Homo sapiens [2]; 42.6 a.u in series [3]; 29.1 a.u in the series on Homo sapiens [4]; 57 a.u in the series on Homo sapiens [5]; 53.1 a.u in the series on Homo sapiens [6]. Also, the Ae came to 52.8 a.u in [7]; 39.9 a.u with Homo sapiens [8]; 53.3 a.u in [9]; 33.3 a.u in the series with Homo sapiens [10]; 47.5 a.u in the series with Homo sapiens [11]; 41.4 a.u in the series with Homo sapiens [12].

On to `CCOc1cc(CC(=O)N[C@@H](CC(C)C)c2ccccc2N2CCCC(O)C2)ccc1C(=O)O` (some centres undefined), for which the Ae came to 217.8 a.u in the series with Homo sapiens [1]; 471.7 a.u with Homo sapiens [2]; 212.4 a.u in series [3]; 268.6 a.u with Homo sapiens [4]; 181.7 a.u in the series on Homo sapiens [5]; 79.4 a.u in the series with Homo sapiens [6]. Besides, the Ae came to 184.2 a.u in [7]; 191.7 a.u with Homo sapiens [8]; 336.7 a.u in series [9]; 197.8 a.u in the series on Homo sapiens [10]; 226.4 a.u in the series with Homo sapiens [11]; 155.1 a.u in the series with Homo sapiens [12].

The values above are taken from ChEMBL document CHEMBL3526119, “Effect of the CYP2C8 genotype on the pharmacokinetics and pharmacodynamics of repaglinide” (Drug Metab Dispos, 2011).
